Measured values taken from PMC3240942 (Molecular cell, 2011).

Experiments:
Sirt1 [1] = molecular target: T1, Sirt1 (Mus musculus, UniProt Q923E4); test: Inhibition of Sirt1 deacetylation of p53 in transfected H1299 cells; assay type: cell-based; settings: 10-fold molar excess of expression vector, 20 μM etoposide 1 hr
T1 sequence (Q923E4 1-737): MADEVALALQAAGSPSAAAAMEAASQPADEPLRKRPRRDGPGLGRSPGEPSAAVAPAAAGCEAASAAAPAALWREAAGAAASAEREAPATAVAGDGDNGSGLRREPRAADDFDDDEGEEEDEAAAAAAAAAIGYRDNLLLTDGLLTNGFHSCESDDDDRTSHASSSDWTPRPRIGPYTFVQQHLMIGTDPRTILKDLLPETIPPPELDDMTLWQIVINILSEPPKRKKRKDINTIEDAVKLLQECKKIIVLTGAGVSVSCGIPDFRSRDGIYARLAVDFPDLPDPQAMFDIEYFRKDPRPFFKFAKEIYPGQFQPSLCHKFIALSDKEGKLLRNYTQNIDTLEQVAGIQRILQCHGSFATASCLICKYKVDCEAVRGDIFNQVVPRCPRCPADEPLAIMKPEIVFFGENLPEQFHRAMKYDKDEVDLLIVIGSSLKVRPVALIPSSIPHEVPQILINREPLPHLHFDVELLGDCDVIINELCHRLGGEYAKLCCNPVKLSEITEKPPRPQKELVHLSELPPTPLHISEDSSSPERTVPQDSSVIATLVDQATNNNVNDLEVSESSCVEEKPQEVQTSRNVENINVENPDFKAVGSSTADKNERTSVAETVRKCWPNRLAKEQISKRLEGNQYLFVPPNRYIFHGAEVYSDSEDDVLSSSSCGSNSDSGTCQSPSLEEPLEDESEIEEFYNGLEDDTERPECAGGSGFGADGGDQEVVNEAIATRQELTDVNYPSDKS
Method in brief: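 H1299 cells transiently co-transfected with expression vectors for p53 and V5-tagged Sirt1, plus a 10-fold molar excess of a vector expressing the Flag-tagged test peptide (with or without a nuclear localization signal). After 48 h, cells are exposed to 20 μM etoposide for 1 hr before harvest. Acetylated p53 is detected by immunoblot with an antibody specific for acetyl-K382.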

Sirt1 [2] = molecular target: T1, Sirt1; settings: binds to deacetylase core of Sirt1; ref Kim et al., 2008; Zhao et al.; cited from earlier work

In the case of “DBC1: Deleted in Breast Cancer 1, endogenous Sirt1 inhibitor”, the “inhibition of Sirt1 activity in vivo (p53 deacetylation)” value (Sirt1 [1]) is given as “also inhibited Sirt1 activity” and the “effect on Sirt1 activity” value (Sirt1 [2]) is given as “inhibits its activity”.
